# Assay outcomes deposited in PubChem BioAssay by Johns Hopkins Ion Channel Center.
# Most compounds without a hit are left out; they make up all but 3.5% or so of the library.
# MrgX1 ag = human MrgX1 receptor agonism, primary screen; AID 588627; 310,000 compounds, 0.44% hits; B-score at 10 µM; Q96LB2; MrgX1-HEK293 cells, Fluo-4 calcium fluorescence, agonist mode; active compounds read high;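 active = calcium response B-score plate-corrected fluorescence ratio at least 3 library SD, with starting fluorescence B-score inside 5 SD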
# Target sequence (Q96LB2 whole entry, looked up): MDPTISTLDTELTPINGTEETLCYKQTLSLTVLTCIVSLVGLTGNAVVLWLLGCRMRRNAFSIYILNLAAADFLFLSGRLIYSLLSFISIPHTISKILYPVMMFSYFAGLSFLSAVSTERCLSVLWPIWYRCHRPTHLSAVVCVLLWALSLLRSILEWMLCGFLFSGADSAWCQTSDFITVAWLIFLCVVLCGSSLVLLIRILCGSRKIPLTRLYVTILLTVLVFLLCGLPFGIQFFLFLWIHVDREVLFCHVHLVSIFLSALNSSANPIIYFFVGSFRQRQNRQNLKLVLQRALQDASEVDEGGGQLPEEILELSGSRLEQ
#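 Material: HEK293 cells stably expressing human MrgX1 receptor | Quantity: 15,000 cells per well | Times: Cells plated overnight, dye loaded 0.5 h 37 °C, 0.5 h room temperature | Measured by: Kinetic Fluo-4 NW fluorescence of intracellular calcium | Control set: Positive and negative controls per plate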
# RGS4 pot = potentiators or activators of RGS4 | 310,000 compounds, 0.92% hits | B-score at 10 µM | AID 463111 | HEK293 M3R/inducible RGS4, carbachol calcium flux Fluo4; active compounds read low;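 active = B-score of the integrated calcium signal more than 4 SD below the library mean, with starting fluorescence not abnormally high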;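 also: negative B-score means reduced calcium response which marks RGS4 activation or potentiation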
#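 Reagent: ECmax carbachol challenge; Test system: M3R-expressing HEK293 line, RGS4 induced by doxycycline; Schedule: overnight RGS4 induction, 30 min dye load 37 °C, 20 min compound RT; Detection: calcium dye Fluo4 fluorescence; Read-out: Agonist-evoked peak-minus-minimum fluorescence over baseline, integrated ratio, B score.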
# MrgX1 PAM = human MrgX1 positive allosteric modulation, primary screen; MrgX1-HEK293, Fluo-4 calcium flux, FDSS; active compounds read high; 310,000 compounds, 0.63% hits; B-score at 10 µM; Q96LB2;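 active = plate-corrected calcium response at least 3 library SD above typical, normal starting fluorescence, not activating the receptor alone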;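 also: compound read alongside a low EC10 to EC30 dose of BAM8-22 agonist; peak minus trough fluorescence over baseline measured at the second addition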
# MrgX1 antagonist = antagonists of human MrgX1 receptor. B-score at 10 µM. MRGX1-HEK293 calcium flux, Fluo-4, BAM8-22 antagonism; active compounds read low. 310,000 compounds, 1.3% hits. Q96LB2;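 active = calcium-response B-score plate-corrected more than 3 library SD below zero, starting fluorescence within 5 deviations, no agonist response on first addition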;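 also: peak minus trough fluorescence over baseline after final BAM8-22 challenge near maximal dose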
# RGS4 block = human RGS4 inhibition; P49798; B-score at 10 µM; HEK293 M3R/RGS4 inducible, Fluo-4 calcium flux; active compounds read high; triggered by carbachol at its EC20; 310,000 compounds, 0.45% hits; AID 463165;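 active = B-score, a plate-corrected calcium signal, over three deviations above library mean, with baseline fluorescence within five deviations of library mean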;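 also: RGS4 expression induced by doxycycline in cells with stable M3 receptor; B-score is computed from the integrated fluorescence ratio over baseline after carbachol; higher B-score means a larger calcium signal and so more RGS4 inhibition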
# Target sequence (P49798 whole entry, looked up): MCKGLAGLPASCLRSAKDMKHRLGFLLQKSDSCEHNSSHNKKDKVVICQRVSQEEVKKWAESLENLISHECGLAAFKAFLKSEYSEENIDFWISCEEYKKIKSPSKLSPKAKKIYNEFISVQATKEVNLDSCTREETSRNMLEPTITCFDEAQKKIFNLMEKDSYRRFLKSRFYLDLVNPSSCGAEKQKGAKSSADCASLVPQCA
# RGS4 activ val = confirmation of RGS4 activators; shares compounds with RGS4 pot; HEK293 M3R/RGS4 inducible, carbachol calcium flux Fluo4; inhibition, % at 10 µM; 1,100 compounds, 89% hits; AID 602282;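 active = inhibition above 3 SD of the buffer control wells, cut at about 41% in these data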;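 also: signal is the integrated peak-minus-minimum Fluo4 fluorescence over baseline ratio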
# RGS4 act ctr = RGS4 activator counter-screen hit in non-induced cells | shares compounds with RGS4 pot | HEK293 M3R non-induced RGS4, Fluo4 calcium flux; after carbachol challenge at its EC90 | inhibition, % at 10 µM | 1,100 compounds, 82% hits | AID 602283;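 active = inhibition exceeding 3 SD of buffer-only control wells, cut at about 26% in these data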;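 also: percent drop in integrated peak-minus-baseline over baseline Fluo4 ratio after carbachol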
# * marks the source's active call; other numbers are inactive results; i = inactive; x = no result given.
SMILES,MrgX1 ag,RGS4 pot,MrgX1 PAM,MrgX1 antagonist,RGS4 block,RGS4 activ val,RGS4 act ctr
O=C(Nc1ccc(-c2cccc(F)c2)cc1)C1CCCN(Cc2ccccn2)C1 (centres undefined),i,-8.1*,i,i,i,50*,29*
O=C(c1cccc(S(=O)(=O)NCc2ccccc2)c1)N1CCCC1,i,i,i,i,i,x,x
CC(C)=CCc1c(O)cc2c(c1O)C(=O)CC(c1ccccc1)O2 (centres undefined),i,i,i,i,i,x,x
COc1ccc(OC)c(/C=N/NC(=O)CCN2CCN(C(c3ccccc3)c3ccccc3)CC2)c1,i,-11*,i,i,i,92*,94*
Cc1cnc(NC(=O)c2ccc(-c3nc4ccccc4s3)o2)s1,i,-9.7*,i,i,i,79*,32*
CN(Cc1ccc(F)cc1)C(=O)C(c1ccccc1)c1ccccc1,i,-9.1*,i,i,i,82*,84*
CCOCCCNC(=O)C(NC(=O)CNC(C)=O)c1ccc(C)cc1 (centres undefined),i,i,i,i,i,x,x
O=C(CSCc1ccccc1)NCCc1ccc(F)cc1,i,i,i,i,i,x,x
COc1ccccc1OCC(=O)Nc1cc(Cl)ccc1Oc1ccccc1,i,-9.1*,i,i,i,0,0
Cc1ccc(C)c(S(=O)(=O)N2CCN(C(=O)Cc3ccccc3)CC2)c1,i,i,i,i,i,x,x
CC1(C)C2CCC1(CS(=O)(=O)Nc1ccc(S(=O)(=O)N3CCCCC3)cc1)C(=O)C2 (centres undefined),i,i,i,i,i,x,x
CC(=O)/C(=N/Nc1ccccc1[N+](=O)[O-])N1CCCc2ccccc21,i,-11*,i,i,i,93*,89*
CCN(c1ccc(OC)cc1)S(=O)(=O)c1cc(-c2cc(C)no2)ccc1OC,i,i,i,i,i,x,x
Cc1nc(-c2noc(-c3ccccc3Cl)n2)c(C(F)(F)F)o1,i,-8.6*,i,i,i,0,0
COc1ccc(N2CCN(c3ncnc4scc(-c5ccc(C)cc5)c34)CC2)cc1,i,-7.9*,i,i,i,0,0
O=c1c2cc(Br)ccc2nc2n1CCCCC2,i,-8.9*,i,i,i,80*,30*
Cc1nc2ccccc2c2oc(C(=O)NCC3COc4ccccc4O3)cc12 (centres undefined),i,-11*,i,i,i,82*,42*
COc1ccccc1N(C(=O)CCl)c1cn(C(C)=O)c2ccccc12,i,-8.8*,i,i,i,0,0
Cc1cccn2cc(-c3c[nH]c4ccccc34)nc12,i,i,i,i,i,x,x
CCOC(=O)C1CCN(S(=O)(=O)c2ccc3c(c2)CC(C)N3C(=O)C2CCC2)CC1 (centres undefined),i,-8.2*,i,i,i,57*,0
Cc1ccccc1C(=O)Nc1ccc2c(c1)nc(CCNC(=O)c1ccco1)n2C,i,i,i,i,i,x,x
COc1ccc(-c2nc3ccccn3c2NCc2ccc3c(c2)OCO3)cc1,i,-8.6*,i,i,i,60*,0
Cc1cc2ncn(C(=O)c3c(-c4ccccc4)noc3C)c2cc1C,i,i,i,i,i,x,x
CC(=O)Cn1ncc(Br)c(Br)c1=O,x,i,x,x,i,x,x
COCCNCC(=O)N1c2ccccc2Sc2ccccc21,i,-9.5*,i,i,i,94*,41*
SMILES,MrgX1 ag,RGS4 pot,MrgX1 PAM,MrgX1 antagonist,RGS4 block,RGS4 activ val,RGS4 act ctr
CCOC(=O)c1c(-c2ccccc2)csc1NC(=O)c1nn(CC)cc1Br,i,-7.6*,i,i,i,80*,0
O=C(Nc1ccc([N+](=O)[O-])cc1)c1cncc(Br)c1,i,i,i,i,i,x,x
CCCOc1ccc(OCCN2CCCC(C)C2)cc1 (centres undefined),i,-9.8*,i,i,i,92*,50*
N#CCC(=O)Nc1ccc(C(=O)OCC(=O)N(C2CCCCC2)C2CCCCC2)cc1,i,i,i,i,i,x,x
NC(=S)Nc1cccc2cc3ccccc3cc12,i,i,i,i,i,x,x
Cc1cc(C)n(C(=O)c2ccc(C)o2)n1,i,i,i,i,i,x,x
O=C(Nc1ccccc1)Nc1cc(Cl)cc(Cl)c1,i,-8.3*,i,i,i,62*,84*
COc1ccccc1C1c2ccc3ccccc3c2Oc2ncn(CCN(C)C)c(=N)c21 (centres undefined),i,-8.3*,i,i,i,86*,67*
COc1cc(C(=O)Oc2cccc(Nc3ncnc4ccccc34)c2)cc(OC)c1OC,i,-12*,i,i,i,92*,80*
CSc1ncccc1C(=O)OCC(=O)N(C)C1CCS(=O)(=O)C1 (centres undefined),i,i,i,i,i,x,x
Cc1ccc(CN2CCS(=O)(=O)CC2)o1,i,i,i,i,i,x,x
CCN1CCCC1CNCc1ccccc1OCc1ccc(F)cc1 (centres undefined),i,-7.6*,i,i,i,46*,0
CCOC(=O)Nc1ccc2c(c1)N(C(=O)CCN(CC)CC)c1ccccc1CC2,i,i,i,i,i,x,x
c1ccc(N2CCN(c3ccccc3)C2c2ccncc2)cc1,i,i,i,i,i,x,x
Nc1ccc2c(c1)C(=O)C(=O)c1ccccc1-2,i,-8.7*,i,i,i,68*,48*
CCCCC(=O)NNC(=S)NC(=O)c1ccc([N+](=O)[O-])cc1,i,i,i,i,i,x,x
CCCOc1ccc(C(O)(CCC)CCN2CCCCC2)cc1 (centres undefined),i,-8.3*,i,i,i,88*,36*
COc1cc2c(cc1OC)-c1cc(OCc3ccccc3Cl)nc(=O)n1CC2,i,i,i,i,i,x,x
CCOc1ccccc1NC(=O)CSc1ccc(-c2ccco2)nn1,i,i,i,i,i,x,x
